As a reminder, the IC50 is the concentration that gives 50% inhibition. Broadly, the Ki is a dissociation constant, usually derived from enzyme kinetics or from competition with a known ligand.

The target of assay [1] is T1, Gamma-secretase (Homo sapiens) (UniProt Q96BI3+Q9NZ42+Q8WW43+P49768+Q92542+P49810). Put plainly: Inhibition of HPI-Bpa-Bt labelling of gamma secretase (unknown origin) expressed in HEK293 cells at 10 uM preincubated for 1.5 hrs followed by irradiation for 30 mins by Western blot analysis. The assay is classed as cell-based. The note with it: time 2.0 hrs. The gist of the method: (§1)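 Purified γ-secretase, 2 nM, preincubated 30 min at 37 °C in assay buffer (50 mM HEPES pH 7.0, 150 mM NaCl, 0.025% DOPC, 0.1% DOPE, 0.25% CHAPSO). Biotinylated photoprobe added at 1 μM, with or without 10 μM competitor, for 1.5 h at 37 °C. UV 350 nm for 30 min on ice, streptavidin pull-down, six washes. Presenilin-1 NTF detected by western blot.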

Assay [2] concerns the target T1, Gamma-secretase (Homo sapiens). Put plainly: Competitive inhibition of HPI 2 binding to gamma secretase (unknown origin). In kind it is protein-complex assay. The gist of the method:
(§2)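 Cross-competition kinetics using the standard activity assay. Purified γ-secretase from suspension HEK293 cells, expressed from a tetracistronic vector, in detergent-lipid buffer (HEPES pH 7.0, DOPC, DOPE, CHAPSO). Varying concentrations of two inhibitors titrated against each other, with C100Flag held at 0.50 μM. Aβ40 measured by sandwich ELISA. Data plotted as reciprocal plots and fit to a two-inhibitor equation.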

Assay [3] has the same target. In words: Inhibition of TSA-Bpa-Bt labelling of gamma secretase (unknown origin) expressed in HEK293 cells at 10 uM preincubated for 1.5 hrs followed by irradiation for 30 mins by Western blot analysis. In kind it is cell-based. Conditions: time 2.0 hrs. In short, it runs like this:
as §1
(In western blotting, separated proteins are transferred to a membrane and probed.)

For assay [4] the target is unchanged. In words: Competitive inhibition of TSA 1 binding to gamma secretase (unknown origin). In kind it is protein-complex assay. In short, it runs like this:
as §2

Assay [5] addresses Gamma-secretase. Put plainly: Inhibition of gamma secretase (unknown origin) expressed in HEK293 cells assessed as reduction of A-beta40 levels using C100-FLAG as substrate incubated for 2 hrs by sandwich ELISA. The assay is classed as cell-based, Homo sapiens. A general note: An ELISA detects its analyte on a solid surface through an enzyme-linked reagent.
Assay [6] concerns the target Gamma-secretase. Put plainly: Noncompetitive inhibition of gamma secretase (unknown origin) expressed in HEK293 cells assessed as reduction of A-beta40 levels using varying level of C100-FLAG as substrate incubated for 2 hrs by double reciprocal plot analysis. In kind it is cell-based, Homo sapiens. The gist of the method:
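1 nM purified γ-secretase from suspension HEK293 cells (tetracistronic pMLINK) in HEPES pH 7.0, NaCl, DOPC, DOPE, 0.25% CHAPSO. Preincubated 30 min at 37 °C, then given inhibitor in DMSO (2% final) with C100Flag at 0–4.5 μM. Reaction run 2 h at 37 °C; Aβ40 read by sandwich ELISA. Ki obtained by fitting to a noncompetitive inhibition equation.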

Each structure is given as a SMILES string. Active and inactive are the calls of the source. The calls are words filed in the database; no cut-off is given here.

On to `COC(=O)[C@@H](NC(=O)[C@H](CC(C)C)NC(=O)N(Cc1ccccc1)C[C@@H](O)[C@H](Cc1ccccc1)NC(=O)[C@@H](NC(=O)OC(C)(C)C)C(C)C)C(C)C`, for which the inhibition result in assay [1] and in assay [2] was “inactive” each time. Also, the inhibition result in assay [3] is “Active”.

For the compound `CC[C@H](C)[C@H](NC(=O)[C@@H](NC(=O)[C@@H](NC(=O)C(C)(C)NC(=O)CNC(=O)[C@@H](NC(=O)OC(C)(C)C)C(C)C)C(C)C)C(C)C)C(=O)NC(C)(C)C(=O)N[C@@H](Cc1ccccc1)C(=O)N[C@H](C(=O)NC(C)(C)C(=O)OC)C(C)C`, the inhibition entry in assay [1] was “Active”. Further, the inhibition result in assay [4] and in assay [3] was “inactive” in each case. Consider `CC[C@H](C)[C@H](NC(=O)[C@@H](NC(=O)[C@@H](NC(=O)C(C)(C)NC(=O)CNC(=O)[C@@H](NC(=O)OC(C)(C)C)C(C)C)C(C)C)C(C)C)C(=O)NC(C)(C)C(=O)N[C@H](C(=O)N[C@H](C(=O)NC(C)(C)C(=O)NCCCCCCC(=O)N[C@H](C(=O)N[C@@H](Cc1ccccc1)[C@H](O)CN(Cc1ccccc1)C(=O)N[C@@H](CC(C)C)C(=O)N[C@H](C(N)=O)C(C)C)C(C)C)C(C)C)[C@@H](C)O`, for which the IC50 at Gamma-secretase [5] stood at 1.5 nM. In the case of `CC[C@H](C)[C@H](NC(=O)[C@@H](NC(=O)[C@@H](NC(=O)C(C)(C)NC(=O)CNC(=O)[C@@H](NC(=O)OC(C)(C)C)C(C)C)C(C)C)C(C)C)C(=O)NC(C)(C)C(=O)N[C@H](C(=O)N[C@H](C(=O)NC(C)(C)C(=O)NCCCCCCCCCCC(=O)N[C@H](C(=O)N[C@@H](Cc1ccccc1)[C@H](O)CN(Cc1ccccc1)C(=O)N[C@@H](CC(C)C)C(=O)N[C@H](C(N)=O)C(C)C)C(C)C)C(C)C)[C@@H](C)O`, the inhibition constant Ki on Gamma-secretase [6] came out at 0.65 nM. The half-maximal inhibitory concentration (IC50) on Gamma-secretase [5] turned out to be 0.7 nM. For the compound `CC[C@H](C)C(NC(=O)[C@@H](NC(=O)C(C)(C)NC(=O)[C@@H](NC(=O)[C@H](Cc1ccccc1)NC(=O)C(C)(C)NC(=O)[C@@H](NC(=O)[C@@H](NC(=O)[C@@H](NC(=O)C(C)(C)NC(=O)CNC(=O)[C@@H](NC(=O)OC(C)(C)C)C(C)C)C(C)C)C(C)C)[C@@H](C)CC)C(C)C)C(C)C)C(=O)N[C@H](C(=O)N[C@H](C(=O)N[C@@H](Cc1ccccc1)[C@H](O)CN(Cc1ccccc1)C(=O)N[C@@H](CC(C)C)C(=O)N[C@H](C(N)=O)C(C)C)C(C)C)C(C)C` (some centres not stated), the IC50 at Gamma-secretase [5] stood at 58.9 nM. Consider `CC[C@H](C)[C@H](NC(=O)[C@@H](NC(=O)[C@@H](NC(=O)C(C)(C)NC(=O)CNC(=O)[C@@H](NC(=O)OC(C)(C)C)C(C)C)C(C)C)C(C)C)C(=O)NC(C)(C)C(=O)N[C@@H](Cc1ccccc1)C(=O)N[C@H](C(=O)NC(C)(C)C(=O)NCC(=O)NCC(=O)NCC(=O)N[C@H](C(=O)N[C@@H](Cc1ccccc1)[C@H](O)CN(Cc1ccccc1)C(=O)N[C@@H](CC(C)C)C(=O)N[C@H](C(N)=O)C(C)C)C(C)C)C(C)C`, for which the inhibition entry in assay [1] and in assay [3] was “Active” in each case. In the case of `CC[C@H](C)[C@H](NC(=O)[C@@H](NC(=O)[C@@H](NC(=O)C(C)(C)NC(=O)CNC(=O)[C@@H](NC(=O)OC(C)(C)C)C(C)C)C(C)C)C(C)C)C(=O)NC(C)(C)C(=O)N[C@H](C(=O)N[C@H](C(=O)NC(C)(C)C(=O)NCCCCCCCCC(=O)N[C@H](C(=O)N[C@@H](Cc1ccccc1)[C@H](O)CN(Cc1ccccc1)C(=O)N[C@@H](CC(C)C)C(=O)N[C@H](C(N)=O)C(C)C)C(C)C)C(C)C)[C@@H](C)O`, on Gamma-secretase [5], the IC50 is 1.1 nM. On to `CC[C@H](C)[C@H](NC(=O)[C@@H](NC(=O)[C@@H](NC(=O)C(C)(C)NC(=O)CNC(=O)[C@@H](NC(=O)OC(C)(C)C)C(C)C)C(C)C)C(C)C)C(=O)NC(C)(C)C(=O)N[C@H](C(=O)N[C@H](C(=O)NC(C)(C)C(=O)NCCCCCCCCCCCC(=O)N[C@H](C(=O)N[C@@H](Cc1ccccc1)[C@H](O)CN(Cc1ccccc1)C(=O)N[C@@H](CC(C)C)C(=O)N[C@H](C(N)=O)C(C)C)C(C)C)C(C)C)[C@@H](C)O`, for which the IC50 at Gamma-secretase [5] is 0.87 nM.

In the case of `CC[C@H](C)[C@H](NC(=O)[C@@H](NC(=O)[C@@H](NC(=O)C(C)(C)NC(=O)CNC(=O)[C@@H](NC(=O)OC(C)(C)C)C(C)C)C(C)C)C(C)C)C(=O)NC(C)(C)C(=O)N[C@H](C(=O)N[C@H](C(=O)NC(C)(C)C(=O)NCCCCC(=O)N[C@H](C(=O)N[C@@H](Cc1ccccc1)[C@H](O)CN(Cc1ccccc1)C(=O)N[C@@H](CC(C)C)C(=O)N[C@H](C(N)=O)C(C)C)C(C)C)C(C)C)[C@@H](C)O`, at Gamma-secretase [5], the IC50 is 3.2 nM. As to `CC[C@H](C)[C@H](NC(=O)[C@@H](NC(=O)[C@@H](NC(=O)C(C)(C)NC(=O)CNC(=O)[C@@H](NC(=O)OC(C)(C)C)C(C)C)C(C)C)C(C)C)C(=O)NC(C)(C)C(=O)N[C@H](C(=O)N[C@H](C(=O)NC(C)(C)C(=O)NCCC(=O)N[C@H](C(=O)N[C@@H](Cc1ccccc1)[C@H](O)CN(Cc1ccccc1)C(=O)N[C@@H](CC(C)C)C(=O)N[C@H](C(N)=O)C(C)C)C(C)C)C(C)C)[C@@H](C)O`, the IC50 at Gamma-secretase [5] was 6 nM.

In the case of `CC[C@H](C)[C@H](NC(=O)[C@@H](NC(=O)[C@@H](NC(=O)C(C)(C)NC(=O)CNC(=O)[C@@H](NC(=O)OC(C)(C)C)C(C)C)C(C)C)C(C)C)C(=O)NC(C)(C)C(=O)N[C@H](C(=O)N[C@H](C(=O)NC(C)(C)C(=O)OC)C(C)C)[C@@H](C)O`, the IC50 at Gamma-secretase [5] was found to be 34.8 nM.

With `CC[C@H](C)[C@@H](NC(=O)[C@H](NC(=O)[C@H](NC(=O)C(C)(C)NC(=O)CNC(=O)[C@H](NC(=O)OC(C)(C)C)C(C)C)C(C)C)C(C)C)C(=O)NC(C)(C)C(=O)N[C@@H](C(=O)N[C@@H](C(=O)NC(C)(C)C(=O)NCCCCCCCCCCC(=O)N[C@H](C(=O)N[C@@H](Cc1ccccc1)[C@H](O)CN(Cc1ccccc1)C(=O)N[C@@H](CC(C)C)C(=O)N[C@H](C(N)=O)C(C)C)C(C)C)C(C)C)[C@@H](C)O`, the inhibition entry in assay [1], in assay [4], in assay [2] and in assay [3] was “Active” throughout. Turning to `CC[C@H](C)[C@H](NC(=O)[C@@H](NC(=O)[C@@H](NC(=O)C(C)(C)NC(=O)CNC(=O)[C@@H](NC(=O)OC(C)(C)C)C(C)C)C(C)C)C(C)C)C(=O)NC(C)(C)C(=O)N[C@H](C(=O)N[C@H](C(=O)NC(C)(C)C(=O)N[C@H](C(=O)N[C@@H](Cc1ccccc1)[C@H](O)CN(Cc1ccccc1)C(=O)N[C@@H](CC(C)C)C(=O)N[C@H](C(N)=O)C(C)C)C(C)C)C(C)C)[C@@H](C)O`, the IC50 at Gamma-secretase [5] came out at 7.5 nM.

Source of the values: ChEMBL document CHEMBL4831543, “Design of Transmembrane Mimetic Structural Probes to Trap Different Stages of γ-Secretase-Substrate Interaction” (J Med Chem, 2021).
